From publication PMC12618243 (Nature Structural & Molecular Biology, 2025)
Where two headings read alike, the source gives them in different places.

T1: OSH6 (Saccharomyces cerevisiae, UniProt Q02201)
T1 sequence (Q02201 1-448): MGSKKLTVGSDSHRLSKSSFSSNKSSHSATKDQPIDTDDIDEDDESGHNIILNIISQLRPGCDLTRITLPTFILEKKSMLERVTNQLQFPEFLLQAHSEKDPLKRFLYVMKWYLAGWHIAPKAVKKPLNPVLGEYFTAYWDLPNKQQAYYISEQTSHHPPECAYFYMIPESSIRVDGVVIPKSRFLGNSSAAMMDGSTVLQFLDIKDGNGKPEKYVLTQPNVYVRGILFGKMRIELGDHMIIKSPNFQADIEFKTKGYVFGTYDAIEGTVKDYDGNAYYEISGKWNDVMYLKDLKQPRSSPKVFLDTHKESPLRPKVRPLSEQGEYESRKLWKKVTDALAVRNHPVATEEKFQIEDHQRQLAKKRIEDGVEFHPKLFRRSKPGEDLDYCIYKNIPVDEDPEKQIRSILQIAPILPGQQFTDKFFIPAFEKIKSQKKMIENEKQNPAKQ

B1: OSH6 purified from E. coli (natural protein)
chain: T1 sequence (Q02201 1-448)
B2: OSH6: soluble lipid transfer protein, PS–PtdIns4P exchanger of S. cerevisiae (protein)
chain: T1 sequence (Q02201 1-448)
modifications: left off: GST, N-terminal, cleaved
B3: full-length IST2 (natural protein)
chain: MSQTITSLDPNCVIVFNKTSSANEKSLNVEFKRLNIHSIIEPGHDLQTSYAFIRIHQDNAKPLFSFLQNLDFIESIIPYHDTELSDDLHKLISISKSKILEAPKQYELYNLSNLTNNPKQSLYFAFLQNYIKWLIPFSFFGLSIRFLSNFTYEFNSTYSLFAILWTLSFTAFWLYKYEPFWSDRLSKYSSFSTIEFLQDKQKAQKKASSVIMLKKCCFIPVALLFGAILLSFQLYCFALEIFIKQIYNGPMISILSFLPTILICTFTPVLTVIYNKYFVEPMTKWENHSSVVNAKKSKEAKNFVIIFLSSYVPLLITLFLYLPMGHLLTAEIRTKVFNAFSILARLPTHDSDFIIDTKRYEDQFFYFIVINQLIQFSMENFVPSLVSIAQQKINGPNPNFVKAESEIGKAQLSSSDMKIWSKVKSYQTDPWGATFDLDANFKKLLLQFGYLVMFSTIWPLAPFICLIVNLIVYQVDLRKAVLYSKPEYFPFPIYDKPSSVSNTQKLTVGLWNSVLVMFSILGCVITATLTYMYQSCNIPGVGAHTSIHTNKAWYLANPINHSWINIVLYAVFIEHVSVAIFFLFSSILKSSHDDVANGIVPKHVVNVQNPPKQEVFEKIPSPEFNSNNEKELVQRKGSANEKLHQELGEKQPASSANGYEAHAATHANNDPSSLSSASSPSLSSSSSSSKTGVVKAVDNDTAGSAGKKPLATESTEKRNSLVKVPTVGSYGVAGATLPETIPTSKNYYLRFDEDGKSIRDAKSSAESSNATNNNTLGTESKLLPDGDAVDALSRKIDQIPKIAVTGGENNENTQAKDDAATKTPLIKDANIKPVVNAAVNDNQSKVSVATEQTKKTEVSTKNGPSRSISTKETKDSARPSNNNTTTTTTTDATQPHHHHHHHRHRDAGVKNVTNNSKTTESSSSSSAAKEKPKHKKGLLHKLKKKL
B4: IST2 containing residues 1-716 (domain or fragment)
chain: MSQTITSLDPNCVIVFNKTSSANEKSLNVEFKRLNIHSIIEPGHDLQTSYAFIRIHQDNAKPLFSFLQNLDFIESIIPYHDTELSDDLHKLISISKSKILEAPKQYELYNLSNLTNNPKQSLYFAFLQNYIKWLIPFSFFGLSIRFLSNFTYEFNSTYSLFAILWTLSFTAFWLYKYEPFWSDRLSKYSSFSTIEFLQDKQKAQKKASSVIMLKKCCFIPVALLFGAILLSFQLYCFALEIFIKQIYNGPMISILSFLPTILICTFTPVLTVIYNKYFVEPMTKWENHSSVVNAKKSKEAKNFVIIFLSSYVPLLITLFLYLPMGHLLTAEIRTKVFNAFSILARLPTHDSDFIIDTKRYEDQFFYFIVINQLIQFSMENFVPSLVSIAQQKINGPNPNFVKAESEIGKAQLSSSDMKIWSKVKSYQTDPWGATFDLDANFKKLLLQFGYLVMFSTIWPLAPFICLIVNLIVYQVDLRKAVLYSKPEYFPFPIYDKPSSVSNTQKLTVGLWNSVLVMFSILGCVITATLTYMYQSCNIPGVGAHTSIHTNKAWYLANPINHSWINIVLYAVFIEHVSVAIFFLFSSILKSSHDDVANGIVPKHVVNVQNPPKQEVFEKIPSPEFNSNNEKELVQRKGSANEKLHQELGEKQPASSANGYEAHAATHANNDPSSLSSASSPSLSSSSSSSKTGVVKAVDNDTAGSAGKKPLATESTE

What was measured:
OSH6 [1] = target: T1, OSH6; experiment: Pulldown of OSH6 by GST-tagged IST2 peptides; type: binding, S. cerevisiae
Outline: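 GST-tagged IST2 peptides (OSH6-binding epitope, varying length) expressed in E. coli BL21 (0.3 mM IPTG at OD600 0.8, 25 °C, 2.5 h). Coated beads incubated with 5 µM (final) OSH6 plus BSA, 1 h, 4 °C. Beads washed without BSA, taken into SDS sample buffer.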

OSH6 [2] = target: T1, OSH6; experiment: ITC binding of IST2 peptides to OSH6; design: species or system S. cerevisiae; conditions: R750A peptide, Extended Data Fig. 7l
full-length IST2 = target: B3; experiment: SEC
MSP2N2 = experiment: SEC of OSH6 with scaffold protein MSP2N2 in absence of lipids; type: binding; conditions: no lipids, 1.2× molar excess MSP2N2, 30 min, performed once
cryo-EM structure [3] = target: the molecule itself; experiment: cryo-EM structure
cryo-EM structure [4] = target: the molecule itself; experiment: cryo-EM structure; remark: listed apart in the source
[5] = target: B1; experiment: pull-down

For “Substitution of R750 to alanine: peptide encompassing residues 732-761 of IST2 carrying the mutation R750A (ITC) (VAGATLPETIPTSKNYYLAFDEDGKSIRDA; UniProt P38250 732-761, looked up, fragment R750A)”, the “OSH6 interaction in pulldown (in words)” value (OSH6 [1]) was “severely compromise binding to OSH6” and the “Binding to OSH6 by ITC (in words)” value (OSH6 [2]) was “severely compromise binding to OSH6”.

B1: binds (full-length IST2).

For B2, the “Interaction with isolated scaffold protein (in words)” value (MSP2N2) was “nor did we detect interactions with the isolated scaffold protein”.

With B3 the “stoichiometry N” value (cryo-EM structure [3]) was 2.

For B4, the “stoichiometry N” value (cryo-EM structure [4]) was 2.

VAGATLPETIPTSKNYYLRFDEDGKSIR [GST fusion of the IST2 peptide encompassing residues 732-759]: binds [5].
